Bioassay records from PubChem.
Hits are enriched below; roughly 1.8% of the tested compounds scored in any of these assays.
RanGTP-Imp inh = disruptors of Ran-importin-beta complex formation – biochemical, FRET, CFP-Ran, YFP-importin-beta, homogeneous, primary screen | cell-free CFP-Ran/YFP-importin-beta FRET ratio | inhibition, % (test concentration not listed) | hit rate 1.1% among 300,000;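 active means more than half of the replicate wells show a fall in the fluorescence ratio signal beyond about 16%, limit read from the data, passing the limit was not always enough; inconclusive means exactly half of the replicate wells pass the set limit; inactive means fewer than half of replicates pass the limit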;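 further: 0% = DMSO wells and 100% = Ran loaded with GDP instead of GTP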
Runt-CBFb FRET = blocks binding of human RUNX1 Runt domain to CBFb. Q01196+Q13951. Cerulean-Runt/Venus-CBFb FRET ratio 530/480, 1 h. inhibition, % at 20 µM. hit rate 0.46% among 220,000. AID 1496;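 active means inhibition over about 50% at 20 µM in the single-dose screen, limit read from the data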;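 further: 0% = DMSO wells and 100% = excess unlabeled CBFb competitor control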
Target sequence (Q01196 whole entry, looked up, the tested form may be a part): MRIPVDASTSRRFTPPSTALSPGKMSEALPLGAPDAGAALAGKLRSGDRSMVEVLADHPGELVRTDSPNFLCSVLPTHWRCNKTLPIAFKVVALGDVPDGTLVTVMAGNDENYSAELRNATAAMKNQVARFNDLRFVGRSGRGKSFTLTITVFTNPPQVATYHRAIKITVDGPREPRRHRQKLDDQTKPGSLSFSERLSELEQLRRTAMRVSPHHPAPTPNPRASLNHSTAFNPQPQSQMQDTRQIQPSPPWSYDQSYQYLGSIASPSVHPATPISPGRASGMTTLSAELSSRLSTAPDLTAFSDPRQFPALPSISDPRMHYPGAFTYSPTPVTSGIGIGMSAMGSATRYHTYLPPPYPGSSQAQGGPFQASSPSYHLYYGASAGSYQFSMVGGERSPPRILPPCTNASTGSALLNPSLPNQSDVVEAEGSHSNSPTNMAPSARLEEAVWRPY
Target sequence (Q13951 whole entry, looked up, the tested form may be a part): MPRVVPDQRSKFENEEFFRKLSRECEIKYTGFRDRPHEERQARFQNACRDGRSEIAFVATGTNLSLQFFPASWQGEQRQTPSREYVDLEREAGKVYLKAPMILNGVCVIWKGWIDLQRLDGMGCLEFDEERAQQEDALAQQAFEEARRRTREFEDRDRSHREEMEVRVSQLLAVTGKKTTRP
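test system = Cerulean-Runt domain fusion protein, energy donor | probe or stimulus = Venus-CBFb binding partner, 100 nM | incubation = two 1 h room-temperature incubations shielded from light | detection = fluorescence energy transfer, 422 nm excitation, 530/480 nm emission | measure = loss of energy transfer signal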
Rce1 inhib = blocks yeast Ras-converting enzyme; Q03530; yeast membranes, quenched prenylated peptide cleavage fluorescence; calls only; hit rate 0.27% among 290,000;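 active means fall in fluorescence gain of 50% or more versus controls, with final raw signal at or below 3038400; inconclusive means same 50% fall but final raw signal above 3038400; inactive means fall in fluorescence gain under 50%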;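 further: plate controls were neutral control wells for no effect and wells lacking membranes for full effect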
Platelet DG rel = platelet dense granule release activity. human platelet-rich plasma, SFLLRN dense granule ATP release, luminescence. inhibition, %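 (compounds screened at 7.5 µM in platelet-rich plasma)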. hit rate 0.22% among 300,000. AID 1663;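 active means mean replicate score, as percent of positive control, at or above 50; inconclusive means mean below 50 but at least one replicate at or above 50; inactive means mean and every replicate below 50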
Runt-SMMHC FRET = blocks binding of human RUNX1 Runt domain to CBFb-SMMHC; hit rate 0.74% among 220,000; Cerulean-Runt/Venus-CBFb-SMMHC FRET ratio 530/480, 1 h; Q01196+Q13951; inhibition, % at 20 µM;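 active means mean inhibition across duplicate retests at 20 µM reaching about 50%, limit read from the data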;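 further: 0% = DMSO wells and 100% = wells with excess untagged CBFb-SMMHC; inhibitors lower the FRET ratio by blocking Runt binding to CBFb-SMMHC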
* marks the source's active call; other numbers are inactive results; i = inactive; ? = inconclusive; nt = no result shown; + = active, no number.

SMILES	RanGTP-Imp inh	Runt-CBFb FRET	Rce1 inhib	Platelet DG rel	Runt-SMMHC FRET
COc1ccc(-c2nnc(-c3cc(OC)c(OC)c(OC)c3)o2)cc1OC	-2.2	-1.9	i	66.2*	-7.6
CC(=O)N=c1c(C#N)cc2c(=O)n3cccc(C)c3nc2n1Cc1ccco1	80.3*	9.6	i	-15.8	88.1*
COc1ccccc1N1CCN(c2cc(=O)n(Cc3ccc(F)cc3)c(=O)[nH]2)CC1	?	0.0	i	3.7	-3.3
CCOc1cccc(OCCOCCNC(C)(C)C)c1	-1.1	-0.8	i	3.1	-6.7
Cc1ccc(/C(O)=C2/C(=O)C(=O)N(CCN3CCOCC3)C2c2ccccn2)cc1 (stereo not given)	22.1*	9.2	i	2.7	7.8
COc1ccc(S(=O)(=O)N(C)CC(=O)Nc2ccc3c(c2)OCO3)cc1OC	-0.1	2.0	i	70.7*	-4.9
CC1(C)CC(=O)C/C(=N\NC(=O)C2CC2c2ccccc2)C1 (stereo not given)	-0.3	2.2	i	1.6	0.6
COc1ccc(-c2cc(CC3(C(=O)O)CCN(C(=O)OC(C)(C)C)CC3)on2)c(OC)c1	5.9	nt	i	0.0	nt
COC(C(=O)Nc1ccnn1C1CCN(C(=O)c2ccc(C=O)cc2)CC1)c1ccccc1 (stereo not given)	-0.6	nt	i	-10.9	nt
COc1c2ccoc2nc2c(OC)cccc12	0.3	3.1	+	-9.4	-1.1
COc1ccc(/C=N/Nc2nc3ccccc3o2)cc1O	3.2	2.0	i	22.1	4.2
CC1CC(=O)NN=C1c1ccc(N(C)C)c([N+](=O)[O-])c1 (stereo not given)	3.0	1.1	i	82.1*	1.9
N#Cc1c(NC(=O)C2CC(c3ccccc3Cl)=NO2)sc2c1CCC2 (stereo not given)	2.8	0.5	i	-2.7	0.0
c1nc2n(n1)C1=C(CCCC1)C1(CCCCC1)N2	15.4*	-0.9	i	-1.6	0.4
CCOC(=O)C1(Cc2cccc(OC)c2)CCN(Cc2cccc3cnccc23)CC1	86.0*	6.3	i	0.4	6.4
CCOC(=O)C1(Cc2cccc(OC)c2)CCN(Cc2ccccc2)CC1	?	-0.3	i	0.1	-4.1
c1ccc(N2CCN(c3nc(NCc4ccco4)c4ccccc4n3)CC2)cc1	3.7	0.7	i	-11.6	2.6
COc1ccc(/C=N/n2c(C)nc3c([nH]c4ccccc43)c2=O)cc1CN1CCCC(C)(C)C1	-3.5	-6.7	i	3.7	0.0
CCC(C)[C@H]1CNCCN1CCc1cccc2ccccc12 (stereo not given in full)	-2.7	nt	i	0.4	nt
Cc1cccn2c(=O)c3cc(C(=O)NC4CCCCCC4)sc3nc12	18.6*	nt	i	-2.7	nt
Cc1ccccc1NC(=O)c1cc2c(=O)n3cccc(C)c3nc2s1	83.8*	nt	i	-0.7	nt
CC1(C)CC(=O)C2=C(C1)N(c1cccc(O)c1)C1=C(C2)C(=O)CC(C)(C)C1	73.7*	34.0	i	3.2	57.4*
CC(C)CC(NC(N)=O)C(=O)OCC(=O)Nc1ccc(OC(F)F)cc1 (stereo not given)	3.8	1.8	i	-1.3	1.4
CCN1CCN(CC(=O)N2CCCC(C(=O)c3ccc(Oc4ccccc4)cc3)C2)CC1 (stereo not given)	-0.5	0.7	nt	1.8	2.1
CC1(C)Cc2c(sc3ncn(N)c(=N)c23)CO1	-0.2	0.3	i	-3.1	4.2
SMILES	RanGTP-Imp inh	Runt-CBFb FRET	Rce1 inhib	Platelet DG rel	Runt-SMMHC FRET
CC1(C)CC(=O)C2=C(C1)OC(N)=C(C#N)C2c1ccccc1[N+](=O)[O-] (stereo not given)	61.3*	85.5*	i	0.0	91.1*
COc1ccc(/C(O)=C2/C(=O)C(=O)N(CCN(C)C)C2c2ccccn2)cc1OC (stereo not given)	22.8*	3.2	i	-0.6	-1.7
Cc1ccc(-c2c(C#N)c(N)n3c(nc4ccccc43)c2C#N)cc1	-1.2	58.5*	i	2.1	118.0*
CCC(=O)N1N=C(c2cccs2)CC1c1ccco1 (stereo not given)	-5.5	2.2	i	5.0	1.2
COc1ccccc1C(=O)Nc1ccnn1C1CCN(C(C)CSC)CC1 (stereo not given)	22.6*	nt	i	-2.4	nt
CC(C)N1CCc2c(sc(NC(=O)CN3C(=O)c4ccccc4C3=O)c2C(N)=O)C1	142.3*	98.3*	i	0.6	129.1*
COC(=O)c1ccc(C2C(C#N)=C(N)Oc3cc(O)ccc32)cc1 (stereo not given)	-23.3	nt	i	10.2	nt
Cc1cccn2c(=O)c3cc(C(=O)NCC4CCCO4)c(=N)n(CCc4ccccc4)c3nc12 (stereo not given)	176.1*	nt	i	-9.8	nt
CCCc1cc(NCCCN(C)C)n2c(nc3ccccc32)c1C#N	?	nt	i	-1.2	nt
NS(=O)(=O)c1ccc(NC(=S)Nc2ccc(F)c(F)c2)cc1	-0.4	17.4	i	-0.1	-0.1
Nc1c(S(=O)(=O)c2cccs2)c2nc3ccccc3nc2n1CC1CCCO1 (stereo not given)	nt	6.6	nt	nt	17.6
N/C(=N\NC(=O)c1cccs1)c1cc2ccccc2oc1=O	?	2.6	i	4.8	2.5
COCCCNC(=S)N1CCCN(c2nc3c(C)c(C)ccc3cc2C#N)CC1	42.9*	nt	i	-4.9	nt
CCn1nc(C)cc1C(=O)NC1CC(C)(C)Cc2c1cnn2-c1cccc(F)c1 (stereo not given)	-3.6	nt	+	0.9	nt
COc1ccccc1-n1c(-c2ccco2)n[nH]c1=S	0.1	nt	i	-0.8	nt
CCO[C@@H]1OC(C(N)=O)=C[C@H](c2ccc(C(F)(F)F)cc2)[C@H]1CCCO	23.7*	-1.6	i	-4.6	1.4
Cc1ccc(S(=O)(=O)N(C)c2ccc(OCC(=O)NCC3(N(C)C)CCCCC3)cc2)cc1	1.1	nt	i	25.7	nt
CC(=O)NCCC(=O)Nc1nc2ccc(Oc3ccccc3)cc2s1	0.4	nt	i	7.6	nt
COc1ccc(-c2ccc(-c3nnc(-c4cc(OC)ccc4OC)o3)cc2)cc1	?	0.2	+	-0.5	2.8
COCCCN1C2=C(C(=O)CC(C)(C)C2)C(c2ccc(O)c(OC)c2)C2=C1CC(C)(C)CC2=O	0.1	nt	i	2.3	nt
N=c1c(C(=O)NCCN2CCOCC2)cc2c(=O)n3ccccc3nc2n1Cc1ccc(F)cc1	127.4*	nt	i	-3.4	nt
Cc1c(Cc2ccccc2)c(NCCCO)n2c(nc3ccccc32)c1C#N	?	56.7*	i	-2.3	77.6*
CCCCn1nc(C(=O)Oc2ccc3c(C)cc(=O)oc3c2)c2ccccc2c1=O	3.6	30.2	i	0.9	57.8*
CN(c1ccc(C(=O)Nc2ccc3c(c2)OCO3)cc1)S(C)(=O)=O	-0.2	1.1	i	83.1*	1.5
CCOc1ccccc1C1C(C#N)=C(N)Oc2cc(N)ccc21 (stereo not given)	138.9*	11.7	i	-4.4	105.1*
O=C(O)Cn1c2c(c3ccccc31)CCCC2	28.6*	-5.5	i	6.9	15.8
O=C1C(=O)N(CCN2CCOCC2)C(c2ccccn2)/C1=C(/O)c1ccccc1 (stereo not given)	24.3*	7.9	i	2.1	5.8
